In ChEMBL document CHEMBL1131592, “DNA-Directed alkylating agents. 7. Synthesis, DNA interaction, and antitumor activity of bis(hydroxymethyl)- and bis(carbamate)-substituted pyrrolizines and imidazoles” (J Med Chem, 1998):

Columns and labels:
P388 = assay: Compound was evaluated for reduction in P388 (type I DNA) cell numbers to 50% of control values after a 72 hour exposure.; format: functional, cell-based; conditions: Mus musculus, P388, 72 h
How it was run: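 P388 murine leukemia cells, log-phase cultures; drug present throughout 72 h growth period. IC50 = nominal drug concentration reducing cell density to 50% of control; eight control wells per plate. Averages of at least two (table footnote: three) independent determinations.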

Nucleic Acid = assay: Rate constants (1/s x 10e4) for loss of compound when incubated with calf thymus DNA in SHE buffer (pH 7.0) at 37 degree Centigrade, as determined by HPLC; format: nucleic-acid assay; conditions: Bos taurus
How it was run: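 Aliquots extracted into 1-butanol with NaOAc; unreacted drug quantified by C-18 reverse-phase HPLC, 254 nm. kobs (hydrolysis plus alkylation) from ln(peak area) vs time fit.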

SMILES	IC50 (P388) [µM]	k obs (Nucleic Acid) [s⁻¹]
CNC(=O)OCc1ncn(CCCc2ccc(NC(=O)c3ccc(Nc4ccnc5ccccc45)cc3)cc2)c1COC(=O)NC	> 20	
O=C(Nc1ccc(CCCc2c(CO)c(CO)c3n2CCC3)cc1)c1ccc(Nc2ccnc3ccccc23)cc1	0.11	0.000186
CNC(=O)OCc1nc(SC)n(CCCc2ccc(Nc3c4ccccc4nc4ccccc34)cc2)c1COC(=O)NC	0.8	0.000161
CSc1nc(CO)c(CO)n1CCCc1ccc(Nc2c3ccccc3nc3ccccc23)cc1	1.3	
O=C(Nc1ccc(CCCn2cnc(CO)c2CO)cc1)c1ccc(Nc2ccnc3ccccc23)cc1	> 20	
CNC(=O)OCc1ncn(CCCc2ccc(Nc3c4ccccc4nc4ccccc34)cc2)c1COC(=O)NC	16	
OCc1c(CO)c2n(c1CCCc1ccc(Nc3c4ccccc4nc4ccccc34)cc1)CCC2	1.3	0.000187
OCc1ncn(CCCc2ccc(Nc3c4ccccc4nc4ccccc34)cc2)c1CO	12	
CSc1nc(CO)c(CO)n1CCCc1ccc(NC(=O)c2ccc(Nc3ccnc4ccccc34)cc2)cc1	> 20	
CNC(=O)OCc1nc(SC)n(CCCc2ccc(NC(=O)c3ccc(Nc4ccnc5ccccc45)cc3)cc2)c1COC(=O)NC	11	8.8e-05
O=C(Nc1ccc(CCc2c(CO)c(CO)c3n2CCC3)cc1)c1ccc(Nc2ccnc3ccccc23)cc1	0.03	0.000158
CNC(=O)OCc1nc(SC)n(C)c1COC(=O)NC	> 20	0.000134
